Measured values from different studies.
Each line is one published result; the experiments were not run side by side.
Target: Ephrin type-A receptor 2 (EPHA2, Homo sapiens, UniProt P29317)

SMILES | assay | conditions | measurement | result
O=C(CSc1nc2nccnc2c(=O)n1CCc1ccccc1)Nc1nccs1 | enzyme activity, inhibitor | 10 µM | inhibition | 8%
Cc1cc(-n2nc(Cc3cc(F)cc(C(F)(F)F)c3)nc2C)ccc1C(N)=O | cell-free assay, competition with immobilised ligand | 1 µM | remaining binding | 100%
COc1cc2ncnc(Nc3ccc(Oc4ccccc4)cc3C)c2cc1OC | enzyme activity, inhibitor | 1 µM | inhibition | 2%
Cc1ccc(Nc2nccc(N(C)c3ccc4c(C)n(C)nc4c3)n2)cc1S(N)(=O)=O | enzyme activity, inhibitor | 0.3 µM | inhibition | -2%
COc1cc(Nc2cnc(C#N)c(O[C@H](C)CN(C)C)n2)ncc1-c1cnn(C)c1 | enzyme activity, inhibitor, radiometric | 1 µM | remaining activity | 59%
Cc1ccc(C(=O)Nc2ccc(CN3CCN(C)CC3)c(C(F)(F)F)c2)cc1C#Cc1cnc2cccnn12 | cell-free assay | 23.5 nM | remaining signal | 8.9%
Cc1ccc(NC(=O)c2ccc(C)c(C(F)(F)F)c2)cc1C#Cc1nn(C2CCC(O)CC2)c2ncnc(N)c12 (stereo not shown) | cell-free assay | 10 µM | remaining signal | -3%
O=C(Nc1cnn(-c2csc(C(=O)NC3COC3)c2)c1)Nc1c(F)cccc1Cl | enzyme activity, inhibitor | 5 µM | remaining activity | 97.9%
COc1cc2nccc(Oc3ccc(NC(=O)Nc4ccc(F)cc4F)c(F)c3)c2cc1OC | thermal stability, DSF | 10 µM | ΔTm | 5 to 10 °C
C[C@@H]1CCN(C(=O)CC#N)C[C@@H]1N(C)c1ncnc2[nH]ccc12 | cell-free assay | 0.5 µM | remaining signal | 95.8%
Cc1nccc(COC(=O)N2C[C@@H]3[C@@H](CNC(=O)c4ccc5[nH]nnc5c4)[C@@H]3C2)n1 | cell-free assay, competition with immobilised ligand | 1 µM | remaining binding | 92%
Cn1c(=O)n(-c2ccc(C(C)(C)C#N)cc2)c2c3cc(-c4cnc5ccccc5c4)ccc3ncc21 | enzyme activity, inhibitor | 10 µM | remaining activity | 110%
Nc1ncnc2occ(-c3ccc(NC(=O)Nc4cc(C(F)(F)F)ccc4F)cc3)c12 | cell-free assay | 20 µM | remaining signal | 0%
CC1=C(C#N)[C@@H](c2ccc3[nH]nc(C)c3c2)C(C#N)=C(c2ccc(Cl)cc2)N1 | cell-free assay, competition with immobilised ligand | 1 µM | remaining binding | 100%
O=C1Nc2ccc(Cl)cc2C1=Cc1cc(Cl)c(O)c(Cl)c1 | cell-free assay | 0.5 µM | remaining signal | 95%
CC(C)(C)c1nc2c(s1)c1nc(N)ncc1c1ccc(NS(=O)(=O)c3c(F)cccc3F)c(F)c12 | enzyme activity, inhibitor, radiometric | 1 µM | remaining activity | 109%

SMILES | assay | conditions | measurement | result
O=C(Nc1ccc(Oc2ccc(F)cc2)cc1)N1CCc2ncccc2[C@H]1c1ccc(F)cc1 | cell-free assay, competition with immobilised ligand | 1 µM | remaining binding | 100%
CSc1nc(C)c(-c2ccnc(Nc3ccc(N4CCOCC4)cc3)c2)[nH]1 | cell-free assay, inhibitor | 10 µM | inhibition | 17.1%
CNC(=O)c1cc(Oc2ccc(NC(=O)Nc3ccc(Cl)c(C(F)(F)F)c3)cc2)ccn1 | enzyme activity, inhibitor | 0.3 µM | inhibition | 23%
O=C(NC[C@@H]1[C@H]2CN(C(=O)OCc3cc(C(F)(F)F)cc(C(F)(F)F)c3)C[C@@H]12)c1ccc2[nH]nnc2c1 | cell-free assay, competition with immobilised ligand | 1 µM | remaining binding | 79%
Nc1nc(Nc2ccccc2)sc1C(=O)c1c(F)cccc1F | enzyme activity, inhibitor | 10 µM | remaining activity | 71%
O=C1NC(=O)c2cc(Nc3ccc(F)cc3)c(Nc3ccc(F)cc3)cc21 | cell-free assay | 0.5 µM | remaining signal | 94.3%
Nc1nc(NC2CCCCC2)sc1C(=O)c1ccccc1 | enzyme activity, inhibitor | 10 µM | remaining activity | 110%
CN(c1ncccc1CNc1nc(Nc2ccc3c(c2)CC(=O)N3)ncc1C(F)(F)F)S(C)(=O)=O | enzyme activity, inhibitor | 1 µM | inhibition | 29.7%
CCN(CC)CCNC(=O)c1c(C)[nH]c(/C=C2\C(=O)Nc3ccc(F)cc32)c1C | enzyme activity, inhibitor | 10 µM | inhibition | 52%
C[C@@H]1CN(c2cc(-c3nn(C)c4ccc(OC5(C)CC5)cc34)ncn2)C[C@H](C)O1 | cell-free assay, competition with immobilised ligand | 1 µM | remaining binding | 100%
CNC(=O)c1cc2c(Oc3ccc(NC(=O)C4(C(=O)Nc5ccc(F)cc5)CC4)cc3)ccnc2cc1OC | enzyme activity, inhibitor, radiometric | 1 µM | inhibition | 96%
O=C1NC(c2ccccn2)Sc2ccccc21 (stereo not shown) | cell-free assay, competition with immobilised ligand | 1 µM | remaining binding | 100%
Cc1cc(NC(=O)c2cccc3cc(-c4cccc5[nH]nc(N)c45)ccc23)ccc1F | enzyme activity, inhibitor | 0.1 µM | activity vs control | 103%
CNCc1ccccc1-c1csc([C@H](C)Nc2nc(C)nc3cc(OC)c(OC)cc23)c1 | cell-free assay, competition with immobilised ligand | 1 µM | remaining binding | 80%
CCCOc1ccc(OC)c(F)c1C(=O)c1ccc(C(=O)N[C@@H]2CNC[C@H]2NC(=O)c2ccc3[nH]ncc3c2)cc1 | enzyme activity, inhibitor | 10 µM | remaining activity | 69%
